The source of these data is ChEMBL document CHEMBL1149380, “Synthesis of thieno[2,3-b]pyridinones acting as cytoprotectants and as inhibitors of [3H]glycine binding to the N-methyl-D-aspartate (NMDA) receptor” (J Med Chem, 2006).

One series deals with Glutamate NMDA receptor. The series can be described thus: Inhibition of [3H]glycine binding to NMDA receptor in rat brain membranes. It is filed as cell membranes. The method in brief:
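[3H]glycine displaced from rat hippocampal membranes in presence of 10 µM glutamic acid; 4-5 inhibitor concentrations giving 20-90% inhibition of specific binding; Ki derived; number of experiments given per value.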

The subject of another series is L cells. The series can be described thus: Cytotoxicity against mouse fibroblast L(tk-) cells transfected with human NMDA using LDH assay. Type of series: functional, cell-based. The following applies: L929. The method in brief:
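Mouse L(tk-) fibroblast clone L12-G10 co-transfected with dexamethasone-inducible human NR1a/NR2A; seeded 15 × 10^3 cells/well, grown overnight, then receptor expression induced with 4 µM dexamethasone in Mg2+-free medium with 5% FCS (supplies glutamate and glycine) and 50 mM KCl. Compounds added at increasing, trypan-blue-verified nontoxic concentrations for 24 h. Cell death read as LDH release (INT formazan, 490 nm) relative to total LDH; four-parameter logistic fit for IC50.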

The test system of series [1] is Rattus norvegicus. The series can be described thus: Effect on brain tissue level after 6 min at 10mg/kg, iv. It is filed as ADME, organism-based, Wistar. The following applies: in vivo, 0.1 h. In short, it runs like this: (§1)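 Male Wistar rats given 10 mg/kg intravenously; plasma and brain tissue levels measured 6 min (n = 3) and 1 h (n = 3) after dosing; brain expressed as µmol/kg.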

Series [2] concerns Mus musculus. The series is described as follows: Protection of mice against maximal e-shock after 30 min at 43 mg/kg. It is filed as functional. The method in brief: (§2)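 Male Swiss mice, 10 per dose, dosed intraperitoneally (vehicle 8 parts DMSO, 10 parts H2O); doses spanned 0.3-100 mg/kg depending on compound. Maximal electroshock applied 30 or 60 min later; tonic hind limb extension scored as unprotected. Dose-response fitted to a hyperbolic function giving ID50.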

In series [3] the test system is Rattus norvegicus. The series is described as follows: Effect on brain tissue level after 1h at 10 mg/kg, iv. The conditions noted are these: in vivo. More on the design: dose 10 mg/kg, route intravenous. It is filed as ADME, organism-based, Wistar. In short, it runs like this:
as §1

Another series concerns the target D(2) dopamine receptor (Rattus norvegicus, UniProt P61169). The series is described as follows: Displacement of [3H]raclopride from dopamine receptor D2 in rat striatal membrane. It is filed as cell membranes, Striatum. On the technique in general: Loss of bound radioactivity is the signal in a displacement assay; it reports binding, not function.
Series [4] relates to Mus musculus. The series can be described thus: Protection of mice against maximal e-shock at 30 mg/kg. Type of series: functional. In short, it runs like this:
as §2

The test system of series [5] is Rattus norvegicus. The series can be described thus: Effect on brain tissue level after 6 min at 5 mg/kg, iv. It is filed as ADME, organism-based, Wistar. Details: dose 5 mg/kg, route intravenous. The conditions noted are these: in vivo, 0.1 h. In short, it runs like this: (§3)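 Male Wistar rats given 5 mg/kg intravenously; plasma and brain tissue levels measured at 6 min and 1 h, n = 3 per time; brain expressed as µmol/kg.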

For series [6], the system named is Rattus norvegicus. The series is described as follows: Effect on brain tissue level after 1h at 5 mg/kg, iv. Type of series: ADME, organism-based, Wistar. Details: dose 5 mg/kg, route intravenous. The following applies: in vivo. In short, it runs like this: as §3
Series [7] deals with Mus musculus. The series is described as follows: Protection of mice against maximal e-shock at 0.7 mg/kg. Type of series: functional. The method in brief:
as §2

Series [8] deals with Mus musculus. The series can be described thus: Protection of mice against maximal e-shock after 30 min at 15.5 mg/kg. It is filed as functional. The method in brief:
as §2

Series [9] concerns Mus musculus. The series is described as follows: Protection of mice against maximal e-shock after 60 min at 13.5 mg/kg. Type of series: functional. The method in brief: as §2

Bounds are passed on as bounds.

Sequence of D(2) dopamine receptor (P61169 whole entry): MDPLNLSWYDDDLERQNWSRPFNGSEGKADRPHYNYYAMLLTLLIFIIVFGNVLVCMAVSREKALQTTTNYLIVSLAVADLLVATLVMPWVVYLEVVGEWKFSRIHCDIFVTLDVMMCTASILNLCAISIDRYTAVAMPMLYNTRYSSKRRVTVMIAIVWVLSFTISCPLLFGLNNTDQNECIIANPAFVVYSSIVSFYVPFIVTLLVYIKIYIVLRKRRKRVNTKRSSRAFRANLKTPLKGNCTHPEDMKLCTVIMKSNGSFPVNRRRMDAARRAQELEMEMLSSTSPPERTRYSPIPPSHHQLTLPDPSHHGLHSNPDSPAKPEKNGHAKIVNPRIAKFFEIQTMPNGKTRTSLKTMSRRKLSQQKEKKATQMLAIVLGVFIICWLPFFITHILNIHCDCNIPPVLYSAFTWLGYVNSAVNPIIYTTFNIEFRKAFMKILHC

Take `CC(C)c1csc2nc(O)c(-c3ccccc3)c(O)c12`: the Ki (commonly a measure of affinity in units of concentration, obtained from inhibition or displacement) at Glutamate NMDA receptor turned out to be 1.53 µM.

`CCc1csc2nc(O)c(-c3cccc(Oc4ccccc4)c3)c(O)c12` gave an inhibition constant Ki at Glutamate NMDA receptor of 0.179 µM. In addition, in the series with L cells, the half-inhibitory concentration (IC50) (as a rule, the concentration needed to halve the response being measured) is greater than 50 µM.

As to `Oc1nc2sc(Cl)c(C3CC3)c2c(O)c1-c1ccccc1`, the inhibition constant Ki at Glutamate NMDA receptor came out at 0.058 µM.

In turn, `CCCc1c(Cl)sc2nc(O)c(-c3cccc(Oc4ccccc4)c3)c(O)c12` registered an inhibition constant Ki on Glutamate NMDA receptor of 0.00412 µM. In the series with L cells, this compound registered a half-inhibitory concentration (IC50) of 15.9 µM.

At Glutamate NMDA receptor, `Oc1nc2sc(Br)cc2c(O)c1-c1ccccc1` displayed a Ki of 1.77 µM.

For `Oc1nc2sc(Cl)c(C3CC3)c2c(O)c1-c1cccc(Oc2ccccc2)c1`, the affinity on Glutamate NMDA receptor corresponds to a Ki of 0.0095 µM.

As for `CC(C)c1c(Cl)sc2nc(S)c(-c3cccc(Oc4ccccc4)c3)c(O)c12`, the inhibition constant Ki at Glutamate NMDA receptor came out at 0.139 µM.

Regarding `Oc1nc2sc3c(c2c(O)c1-c1ccccc1)CCCC3`, the inhibitory constant (Ki) on Glutamate NMDA receptor was found to be 4.3 µM.

Compound `COCc1csc2nc(O)c(-c3cccc(Oc4ccccc4)c3)c(O)c12` returned an inhibition constant (Ki) on Glutamate NMDA receptor of 0.036 µM. In the series on L cells, this compound returned a concentration for half-maximal inhibition (IC50) of 55.8 µM.

As to `Oc1nc2cscc2c(O)c1-c1ccccc1`, the affinity on Glutamate NMDA receptor, expressed as Ki, was 26 µM.

At Glutamate NMDA receptor, `Oc1nc2sc3c(c2c(O)c1-c1cccc(Oc2ccccc2)c1)CCCC3` came in with an inhibitory constant (Ki) of 0.392 µM. Also, the IC50 in the series with L cells was greater than 30 µM.

On Glutamate NMDA receptor, `CC(C)c1c(Cl)sc2nc(O)c(-c3ccccc3)c(O)c12` had a Ki of 0.0066 µM.

`CC(C)c1c(Cl)sc2nc(O)c(-c3cccc(Oc4ccccc4)c3)c(O)c12`: the Ki on Glutamate NMDA receptor came to 0.00146 µM. Also, half-maximal inhibition with L cells (IC50) required 5.2 µM. The brain level in the series on Rattus norvegicus [1] was determined as 3.5 µmol/kg; in the series on Rattus norvegicus [3] it was 0.28 µmol/kg. Further, the Activity in the series with Mus musculus [2] is recorded as 50%.

Compound `OCc1c(Cl)sc2nc(O)c(-c3cccc(Oc4ccccc4)c3)c(O)c12` yielded a Ki at Glutamate NMDA receptor of 0.069 µM.

With `Cc1cc2c(O)c(-c3ccccc3)c(O)nc2s1`, the inhibition constant (Ki) at Glutamate NMDA receptor was 9.5 µM.

Take `CCC(C)c1c(Cl)sc2nc(O)c(-c3cccc(Oc4ccccc4)c3)c(O)c12` (centres undefined): on Glutamate NMDA receptor, affinity was put at a Ki of 0.002 µM. The IC50 with L cells was 7.9 µM.

As to `NCCc1c(Cl)sc2[nH]c(=O)c(-c3cccc(Oc4ccccc4)c3)c(O)c12`, the inhibitory constant (Ki) on Glutamate NMDA receptor came out at 16.5 µM. Besides, the IC50 on D(2) dopamine receptor was greater than 30 µM.

On Glutamate NMDA receptor, `CC(C)(C)c1c(Cl)sc2nc(O)c(-c3cccc(Oc4ccccc4)c3)c(O)c12` registered an inhibition constant (Ki) of 0.0033 µM. In the series on L cells, the midpoint of inhibition, the IC50, lay at 15.5 µM.

Compound `Oc1nc2sc(Cl)c(C3CCCCC3)c2c(O)c1-c1cccc(Oc2ccccc2)c1` displayed an inhibitory constant (Ki) on Glutamate NMDA receptor greater than 30 µM. This compound came in with a 50% inhibitory concentration (IC50) in the series on L cells greater than 50 µM.

In turn, `CCc1csc2nc(O)c(-c3ccccc3)c(O)c12` came in with an inhibition constant (Ki) on Glutamate NMDA receptor of 0.53 µM.

As to `CCc1c(Cl)sc2nc(O)c(-c3ccccc3)c(O)c12`, at Glutamate NMDA receptor, affinity was put at a Ki of 0.0089 µM.

Take `CCc1c(Br)sc2nc(O)c(-c3ccccc3)c(O)c12`: on Glutamate NMDA receptor, the inhibitory constant (Ki) worked out at 0.0105 µM.

In the case of `CC(C)c1c(Cl)sc2nc(S)c(-c3ccccc3)c(O)c12`, the inhibition constant (Ki) at Glutamate NMDA receptor is 0.89 µM.

Take `Cc1csc2nc(O)c(-c3ccccc3)c(O)c12`: the Ki on Glutamate NMDA receptor was 8.3 µM.

Regarding `Oc1nc2scc(C3CC3)c2c(O)c1-c1ccccc1`, at Glutamate NMDA receptor, the Ki stood at 4.75 µM.

Compound `Oc1nc2ccsc2c(O)c1-c1ccccc1` gave an inhibition constant Ki at Glutamate NMDA receptor of 97.5 µM.

Compound `CCC(C)c1csc2nc(O)c(-c3cccc(Oc4ccccc4)c3)c(O)c12` (centres undefined) showed an inhibition constant (Ki) on Glutamate NMDA receptor of 0.096 µM. This compound also yielded an IC50 in the series on L cells greater than 50 µM.

Turning to `Oc1nc2sc3c(c2c(O)c1-c1cccc(Oc2ccccc2)c1)CCCS3`, the Ki on Glutamate NMDA receptor was found to be 0.037 µM. Moreover, the IC50 in the series with L cells is greater than 250 µM.

`Oc1nc2sc(Cl)cc2c(O)c1-c1cccc(Oc2ccccc2)c1` displayed an inhibition constant Ki on Glutamate NMDA receptor of 0.0166 µM. Also, the IC50 with L cells stood at 15.4 µM. The Activity in the series on Mus musculus [4] turned out to be 10%.

Regarding `O=c1[nH]c2cc(Cl)ccc2c(O)c1-c1ccccc1`, the Ki on Glutamate NMDA receptor worked out at 0.151 µM.

On Glutamate NMDA receptor, `O=c1[nH]c2cc(Cl)ccc2c(O)c1-c1cccc(Oc2ccccc2)c1` came in with an inhibition constant Ki of 0.0014 µM. The brain level in the series with Rattus norvegicus [5] turned out to be 5.5 µmol/kg; in the series on Rattus norvegicus [6], 1.4 µmol/kg. The compound further displayed an Activity with Mus musculus [7] of 50%.

As to `O=c1[nH]c2ccccc2c(O)c1-c1ccccc1`, at Glutamate NMDA receptor, the Ki is 12.2 µM.

On Glutamate NMDA receptor, `CCc1cc2c(O)c(-c3ccccc3)c(O)nc2s1` yielded a Ki of 3.1 µM.

On to `COCc1c(Cl)sc2nc(O)c(-c3cccc(Oc4ccccc4)c3)c(O)c12`, for which, on Glutamate NMDA receptor, affinity was put at a Ki of 0.0016 µM. The IC50 in the series with L cells was 15.7 µM. The same compound had an Activity with Mus musculus [4] of 30%.

As to `Cc1sc2nc(O)c(-c3ccccc3)c(O)c2c1C`, on Glutamate NMDA receptor, the affinity corresponds to a Ki of 1.27 µM.

With `Oc1nc2sc3c(c2c(O)c1-c1cccs1)CCCC3`, the Ki at Glutamate NMDA receptor is 23.1 µM.

`Cc1c(Br)sc2nc(O)c(-c3ccccc3)c(O)c12`: the Ki at Glutamate NMDA receptor was determined as 0.39 µM.

Turning to `CC1=C(CN)SC2NC(=O)C(c3cccc(Oc4ccccc4)c3)=C(O)C12` (centres undefined), the Ki on Glutamate NMDA receptor amounted to 1.98 µM.

For `Cc1c(Cl)sc2nc(O)c(-c3cccc(Oc4ccccc4)c3)c(O)c12`, at Glutamate NMDA receptor, the affinity corresponds to a Ki of 0.023 µM. Further, the IC50 in the series on L cells is greater than 200 µM.

In turn, `NCCc1c(Cl)sc2nc(O)c(-c3ccccc3)c(O)c12` showed an inhibitory constant (Ki) on Glutamate NMDA receptor of 4.55 µM. Besides, the IC50 on D(2) dopamine receptor was greater than 10 µM.

The compound `Cc1cc2c(O)c(-c3cccs3)c(O)nc2s1` gave a Ki on Glutamate NMDA receptor of 22.7 µM.

The compound `Cc1csc2nc(O)c(-c3cccs3)c(O)c12` displayed a Ki at Glutamate NMDA receptor of 34 µM.

As to `CCC(C)c1csc2nc(O)c(-c3ccccc3)c(O)c12` (centres undefined), the affinity at Glutamate NMDA receptor corresponds to a Ki of 0.94 µM.

In turn, `Oc1nc2sc3c(c2c(O)c1-c1cccc(Oc2ccccc2)c1)CCC3` came in with a Ki at Glutamate NMDA receptor of 0.118 µM.

`CCCCCCc1c(Cl)sc2nc(O)c(-c3cccc(Oc4ccccc4)c3)c(O)c12` had a Ki on Glutamate NMDA receptor of 0.08 µM. Besides, in the series with L cells, the IC50 is greater than 50 µM.

On Glutamate NMDA receptor, `Cc1csc2nc(O)c(-c3cccc(Oc4ccccc4)c3)c(O)c12` showed an inhibition constant Ki of 0.33 µM. Moreover, in the series with L cells, the IC50 is greater than 250 µM.

For `CCC(C)c1c(Cl)sc2nc(O)c(-c3ccccc3)c(O)c12` (centres undefined), the inhibitory constant (Ki) on Glutamate NMDA receptor was found to be 0.0058 µM.

Consider `CCc1c(Cl)sc2nc(O)c(-c3cccc(Oc4ccccc4)c3)c(O)c12`, for which the Ki at Glutamate NMDA receptor is 0.00111 µM. Besides, the Activity with Mus musculus [8] and in the series with Mus musculus [9] was 50% each time.

Turning to `Cc1c(Cl)sc2nc(O)c(-c3ccccc3)c(O)c12`, the Ki at Glutamate NMDA receptor turned out to be 0.267 µM.

In turn, `Oc1nc2sccc2c(O)c1-c1cccc(Oc2ccccc2)c1` showed an inhibitory constant (Ki) at Glutamate NMDA receptor of 0.368 µM. In the series with L cells, this compound gave an IC50 of 89.2 µM.

In the case of `Oc1nc2sccc2c(O)c1-c1ccccc1`, the affinity on Glutamate NMDA receptor corresponds to a Ki of 16.4 µM.
